Our source for the IC50 and CI values is ChEMBL document CHEMBL4145462, “Nitrogen-containing ecdysteroid derivatives vs. multi-drug resistance in cancer: Preparation and antitumor activity of oximes, oxime ethers and a lactam” (Eur J Med Chem, 2018).

For one test, the system named is SiHa. Description: Antiproliferative activity against human SiHa cells after 72 hrs by MTT assay. The test is classed as functional, cell-based.
Details: not given
In short, it runs like this: (§1)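 Cells grown in MEM with 10% FCS, 1% non-essential amino acids and 1% penicillin-streptomycin. Seeded at 5000 cells/well, exposed to 0.1–30.0 µM compound for 72 h. MTT (5 mg/ml solution) was then added for 4 h, formazan dissolved in DMSO, and absorbance read at 545 nm. Cisplatin served as positive control. IC50 came from sigmoidal dose–response fits (log inhibitor vs normalized response, variable slope).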
With `CC(C)(O)CC[C@H]1OC(C)(C)O[C@]1(C)[C@H]1CC=C2C3=C/C(=N/OC(C)(C)C)[C@@H]4C[C@H]5OC(C)(C)O[C@H]5C[C@]4(C)[C@H]3CC[C@@]21C`, the concentration for half-maximal inhibition (IC50) stood at 8.14 µM. That is a single-digit micromolar value.

System in another test: not listed separately
Description: Synergistic cytotoxicity against mouse L5178 cells assessed as combination index at ED50 using 150:1 test compound to doxorubicin ratio after 48 hrs by MTT-based checkerboard microplate method. The test is classed as functional.
Details: not given
The procedure, abridged:
(§2)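 Checkerboard microplate combinations of compound with doxorubicin at constant molar ratios. 5 × 10^4 cells/well in McCoy's 5A, 48 h at 37°C, 5% CO2. MTT added to 0.5 mg/mL final for 4 h, SDS/HCl overnight, OD read at 540 and 630 nm. Combination indices derived per ratio for 50%, 75% and 90% growth inhibition by median-effect analysis.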
With `CC(C)(O)CC[C@H]1OC(C)(C)O[C@]1(C)[C@H]1CC=C2C3=C/C(=N/OC(C)(C)C)[C@@H]4C[C@H]5OC(C)(C)O[C@H]5C[C@]4(C)[C@H]3CC[C@@]21C`, the CI worked out at 0.34.

System in a further test: not listed separately
The test can be described thus: Synergistic cytotoxicity against mouse L5178 cells expressing human ABCB1 assessed as combination index at ED90 using 7.5:1 test compound to doxorubicin ratio after 48 hrs by MTT-based checkerboard microplate method. The test is classed as functional.
Details: not given
The procedure, abridged:
as §2
Regarding `CC(C)(O)CC[C@H]1OC(C)(C)O[C@]1(C)[C@H]1CC=C2C3=C/C(=N/OC(C)(C)C)[C@@H]4C[C@H]5OC(C)(C)O[C@H]5C[C@]4(C)[C@H]3CC[C@@]21C`, the CI stood at 0.23.

System in the next test: not listed separately
The test can be described thus: Synergistic cytotoxicity against mouse L5178 cells expressing human ABCB1 assessed as combination index at ED90 using 30:1 test compound to doxorubicin ratio after 48 hrs by MTT-based checkerboard microplate method. The test is classed as functional.
Details: not given
In short, it runs like this:
as §2
As to `CC(C)(O)CC[C@H]1OC(C)(C)O[C@]1(C)[C@H]1CC=C2C3=C/C(=N/OC(C)(C)C)[C@@H]4C[C@H]5OC(C)(C)O[C@H]5C[C@]4(C)[C@H]3CC[C@@]21C`, the CI came to 0.31.

System in the next test: not listed separately
The test can be described thus: Synergistic cytotoxicity against mouse L5178 cells expressing human ABCB1 assessed as combination index at ED75 using 15:1 test compound to doxorubicin ratio after 48 hrs by MTT-based checkerboard microplate method. The test is classed as functional.
Details: not given
The procedure, abridged: as §2
Take `CC(C)(O)CC[C@H]1OC(C)(C)O[C@]1(C)[C@H]1CC=C2C3=C/C(=N/OC(C)(C)C)[C@@H]4C[C@H]5OC(C)(C)O[C@H]5C[C@]4(C)[C@H]3CC[C@@]21C`: the CI turned out to be 0.32.

System in the next test: not listed separately
The test can be described thus: Synergistic cytotoxicity against mouse L5178 cells expressing human ABCB1 assessed as combination index at ED75 using 3.75:1 test compound to doxorubicin ratio after 48 hrs by MTT-based checkerboard microplate method. The test is classed as functional.
Details: not given
The procedure, abridged:
as §2
Take `CC(C)(O)CC[C@H]1OC(C)(C)O[C@]1(C)[C@H]1CC=C2C3=C/C(=N/OC(C)(C)C)[C@@H]4C[C@H]5OC(C)(C)O[C@H]5C[C@]4(C)[C@H]3CC[C@@]21C`: the CI is 0.29.

System in another test: not listed separately
Description: Synergistic cytotoxicity against mouse L5178 cells assessed as combination index at ED90 using 300:1 test compound to doxorubicin ratio after 48 hrs by MTT-based checkerboard microplate method. The test is classed as functional.
Details: not given
In short, it runs like this: as §2
Take `CC(C)(O)CC[C@H]1OC(C)(C)O[C@]1(C)[C@H]1CC=C2C3=C/C(=N/OC(C)(C)C)[C@@H]4C[C@H]5OC(C)(C)O[C@H]5C[C@]4(C)[C@H]3CC[C@@]21C`: the CI was 1.07.

System in a further test: not listed separately
Description: Synergistic cytotoxicity against mouse L5178 cells assessed as combination index at ED50 using 75:1 test compound to doxorubicin ratio after 48 hrs by MTT-based checkerboard microplate method. The test is classed as functional.
Details: not given
The procedure, abridged: as §2
As to `CC(C)(O)CC[C@H]1OC(C)(C)O[C@]1(C)[C@H]1CC=C2C3=C/C(=N/OC(C)(C)C)[C@@H]4C[C@H]5OC(C)(C)O[C@H]5C[C@]4(C)[C@H]3CC[C@@]21C`, the CI is on record as 0.82.

A further test concerns HeLa. Description: Antiproliferative activity against human HeLa cells after 72 hrs by MTT assay. The test is classed as functional, cell-based.
Details: not given
The procedure, abridged:
as §1
Compound `CC(C)(O)CC[C@H]1OC(C)(C)O[C@]1(C)[C@H]1CC=C2C3=C/C(=N/OC(C)(C)C)[C@@H]4C[C@H]5OC(C)(C)O[C@H]5C[C@]4(C)[C@H]3CC[C@@]21C` yielded an IC50 of 20.7 µM.

System in another test: not listed separately
Description: Cytotoxicity against mouse L5178 cells expressing human ABCB1 after 48 hrs by MTT assay. The test is classed as functional, cell-based. Conditions: L5178, 48 h. In short, it runs like this:
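Parental mouse lymphoma L5178 and the MDR line made by pHa MDR1/A retrovirus transfection, selected with 60 µg/L colchicine. Grown in McCoy's 5A with horse serum at 37°C, 5% CO2. 5 x 10^4 cells/well, serial compound dilutions, 48 h. MTT added to 0.5 mg/mL final for 4 h, then 10% SDS in 0.01 M HCl overnight, OD read at 540 and 630 nm. IC50 taken as median cytotoxic activity (Dm) from control lanes of checkerboard plates, n=2.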
Consider `CC(C)(O)CC[C@H]1OC(C)(C)O[C@]1(C)[C@H]1CC=C2C3=C/C(=N/OC(C)(C)C)[C@@H]4C[C@H]5OC(C)(C)O[C@H]5C[C@]4(C)[C@H]3CC[C@@]21C`, for which the half-maximal inhibitory concentration (IC50) was determined as 51.2 µM.

System in a further test: not listed separately
The test can be described thus: Synergistic cytotoxicity against mouse L5178 cells assessed as combination index at ED75 using 75:1 test compound to doxorubicin ratio after 48 hrs by MTT-based checkerboard microplate method. The test is classed as functional.
Details: not given
The procedure, abridged: as §2
For the compound `CC(C)(O)CC[C@H]1OC(C)(C)O[C@]1(C)[C@H]1CC=C2C3=C/C(=N/OC(C)(C)C)[C@@H]4C[C@H]5OC(C)(C)O[C@H]5C[C@]4(C)[C@H]3CC[C@@]21C`, the CI is 0.67.

System in a further test: not listed separately
Description: Synergistic cytotoxicity against mouse L5178 cells assessed as combination index at ED75 using 37.5:1 test compound to doxorubicin ratio after 48 hrs by MTT-based checkerboard microplate method. The test is classed as functional.
Details: not given
The procedure, abridged: as §2
Consider `CC(C)(O)CC[C@H]1OC(C)(C)O[C@]1(C)[C@H]1CC=C2C3=C/C(=N/OC(C)(C)C)[C@@H]4C[C@H]5OC(C)(C)O[C@H]5C[C@]4(C)[C@H]3CC[C@@]21C`, for which the CI came out at 0.59.

System in the next test: not listed separately
The test can be described thus: Synergistic cytotoxicity against mouse L5178 cells expressing human ABCB1 assessed as combination index at ED75 using 60:1 test compound to doxorubicin ratio after 48 hrs by MTT-based checkerboard microplate method. The test is classed as functional.
Details: not given
In short, it runs like this:
as §2
`CC(C)(O)CC[C@H]1OC(C)(C)O[C@]1(C)[C@H]1CC=C2C3=C/C(=N/OC(C)(C)C)[C@@H]4C[C@H]5OC(C)(C)O[C@H]5C[C@]4(C)[C@H]3CC[C@@]21C`: the CI is on record as 0.5.

System in the next test: not listed separately
The test can be described thus: Synergistic cytotoxicity against mouse L5178 cells assessed as combination index at ED90 using 600:1 test compound to doxorubicin ratio after 48 hrs by MTT-based checkerboard microplate method. The test is classed as functional.
Details: not given
In short, it runs like this: as §2
On to `CC(C)(O)CC[C@H]1OC(C)(C)O[C@]1(C)[C@H]1CC=C2C3=C/C(=N/OC(C)(C)C)[C@@H]4C[C@H]5OC(C)(C)O[C@H]5C[C@]4(C)[C@H]3CC[C@@]21C`, for which the CI amounted to 0.94.
